# Source: ChEMBL document CHEMBL4406881, “Design, synthesis and biological evaluation of benzoylacrylic acid shikonin ester derivatives as irreversible dual inhibitors of tubulin and EGFR” (Bioorg Med Chem, 2019)
# The source made the active and inactive calls. No cut-off for these calls is given here.
# How the values were obtained:
# [1] = Cytotoxicity against human LO2 cells assessed as reduction in cell viability after 24 hrs by MTT assay; assay type: cell-based, L02
# In short: (§1)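 MTT colorimetric assay. Cells in log phase in medium with 10% FBS were seeded at 10⁴ cells/well and left overnight at 37 °C, 5% CO₂ to reattach. Compounds were added at 0.1, 1, 10 and 100 μM in 10% FBS for 24 h. IC50 reported as mean ± SD of three independent experiments.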
# [2] = tested on: NCI-H1975; assay: Antiproliferative activity against human NCI-H1975 cells assessed as reduction in cell viability after 24 hrs by MTT assay; assay type: functional, cell-based; details: NCI-H1975, 24 h; in short: as §1
# [3] = tested on: A549; assay: Induction of apoptosis in human A549 cells assessed as late apoptotic cells at 4 uM after 24 hrs by Annexin-V/PI staining based flow cytometry analysis (reference value: 5.69%); assay type: functional
# [4] = tested on: A549; assay: Induction of apoptosis in human A549 cells assessed as necrotic cells after at 4 uM 24 hrs by Annexin-V/PI staining based flow cytometry analysis (reference value: 1.81%); assay type: functional
# In short: (§2)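 A549 cells seeded overnight at 37 °C, 5% CO2, then exposed to 0, 2, 4, 8 or 12 µM for 24 h (dose series) or 8 µM for 0, 12, 24, 36 h (time series). Harvested, PBS-washed, stained with Annexin V-FITC and PI in binding buffer 15 min at room temperature in the dark, analysed by flow cytometry; three independent experiments.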
# [5] = tested on: A549; assay: Induction of apoptosis in human A549 cells assessed as viable cells at 8 uM after 24 hrs by Annexin-V/PI staining based flow cytometry analysis (reference value: 91.4%); assay type: functional; details: A549, 24 h, read-out: Activity; in short: as §2
# [6] = tested on: A549; assay: Induction of apoptosis in human A549 cells assessed as early apoptotic cells at 8 uM after 24 hrs by Annexin-V/PI staining based flow cytometry analysis (reference value: 1.15%); assay type: functional
# [7] = tested on: A549; assay: Induction of apoptosis in human A549 cells assessed as late apoptotic cells at 8 uM after 24 hrs by Annexin-V/PI staining based flow cytometry analysis (reference value: 5.69%); assay type: functional; in short: as §2
# [8] = tested on: A549; assay: Induction of apoptosis in human A549 cells assessed as necrotic cells after at 8 uM 24 hrs by Annexin-V/PI staining based flow cytometry analysis (reference value: 1.81%); assay type: functional; in short: as §2
# [9] = tested on: A549; assay: Induction of apoptosis in human A549 cells assessed as late apoptotic cells at 12 uM after 24 hrs by Annexin-V/PI staining based flow cytometry analysis (reference value: 5.69%); assay type: functional
# [10] = tested on: A549; assay: Induction of apoptosis in human A549 cells assessed as viable cells at 8 uM after 12 hrs by Annexin-V/PI staining based flow cytometry analysis (reference value: 88.4%); assay type: functional; details: A549, 12 h, read-out: Activity; in short: as §2
# [11] = tested on: A549; assay: Induction of apoptosis in human A549 cells assessed as early apoptotic cells at 8 uM after 12 hrs by Annexin-V/PI staining based flow cytometry analysis (reference value: 2.02%); assay type: functional
# [12] = tested on: A549; assay: Induction of apoptosis in human A549 cells assessed as late apoptotic cells at 8 uM after 24 hrs by Annexin-V/PI staining based flow cytometry analysis (reference value: 6.55%); assay type: functional; in short: as §2
# [13] = tested on: A549; assay: Induction of apoptosis in human A549 cells assessed as late apoptotic cells at 8 uM after 36 hrs by Annexin-V/PI staining based flow cytometry analysis (reference value: 6.55%); assay type: functional; in short: as §2
# [14] = tested on: A549; assay: Induction of apoptosis in human A549 cells assessed as reduction in Bcl-2 expression at 2 to 8 uM after 24 hrs by Western blot analysis; assay type: functional, cell-based
# In short: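 A549 cells in 6-well plates were lysed in RIPA buffer with protease inhibitors on ice for 30 min and cleared at 4 °C. Protein was quantified by BCA, run on SDS-PAGE and transferred to PVDF. Membranes were blocked with milk, probed with primary antibody (1:1000) overnight at 4 °C, then secondary antibody (1:3000-1:5000) 1 h at RT. Detection by ECL; band densitometry normalised to GAPDH (β-actin also used). Three independent experiments.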
# [15] = tested on: A549; assay: Induction of apoptosis in human A549 cells assessed as low mitochondrial membrane potential at 12 uM after 12 hrs by JC-1 staining-based flow cytometric analysis (reference value: 6.3%); assay type: functional
# [16] = tested on: A549; assay: Cell cycle arrest in human A549 cells assessed as accumulation at G1 phase at 2 uM after 24 hrs by RNAse A/ PI staining based flow cytometric analysis (reference value: 73.30%); assay type: functional
# In short: (§3)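 A549 cells at 5.0×10^4 per well were grown 12 h at 37 °C. Treatment was 0, 2, 4 or 8 µM for 24 h, or 8 µM for 0, 12, 24 or 36 h. Cells were fixed in 70% ethanol at −20 °C for at least 12 h, then stained in PBS with 0.1 mg/mL RNase A and 5 µg/mL PI. At least 10,000 events per sample were collected by flow cytometry to give G0/G1, S and G2/M percentages.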
# [17] = tested on: A549; assay: Cell cycle arrest in human A549 cells assessed as accumulation at S phase at 2 uM after 24 hrs by RNAse A/ PI staining based flow cytometric analysis (reference value: 17.23%); assay type: functional; in short: as §3
# [18] = tested on: A549; assay: Cell cycle arrest in human A549 cells assessed as accumulation at G2/M phase at 2 uM after 24 hrs by RNAse A/ PI staining based flow cytometric analysis (reference value: 9.47%); assay type: functional; in short: as §3
# [19] = tested on: A549; assay: Cell cycle arrest in human A549 cells assessed as accumulation at G1 phase at 4 uM after 24 hrs by RNAse A/ PI staining based flow cytometric analysis (reference value: 73.30%); assay type: functional; in short: as §3
# [20] = tested on: A549; assay: Cell cycle arrest in human A549 cells assessed as accumulation at S phase at 8 uM after 24 hrs by RNAse A/ PI staining based flow cytometric analysis (reference value: 17.23%); assay type: functional; in short: as §3
# [21] = tested on: A549; assay: Cell cycle arrest in human A549 cells assessed as accumulation at G1 phase at 8 uM after 24 hrs by RNAse A/ PI staining based flow cytometric analysis (reference value: 67.69%); assay type: functional; in short: as §3
# [22] = tested on: A549; assay: Cell cycle arrest in human A549 cells assessed as accumulation at S phase at 8 uM after 24 hrs by RNAse A/ PI staining based flow cytometric analysis (reference value: 19.66%); assay type: functional; in short: as §3
# [23] = tested on: A549; assay: Antitumor activity against ip dosed human A549 cells xenografted in Balb/c mouse assessed as inhibition of tumor volume by measuring fold reduction at 4 mg/kg, ip administered once every two days for 32 days relative to untreated control; assay type: functional
# In short: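 Female BALB/c nude mice, 5-6 weeks old, injected in the flank with 6×10^6 A549 cells in 0.1 mL ice-cold PBS. After two weeks, tumours averaging 90 mm³ were allocated by volume to 5 groups of n = 8. Drugs in DMSO were given ip once every two days, 16 doses in total; a DMSO vehicle group served as control. Tumour volume (L×S²/2) and body weight were recorded every two days; mice were killed on day 32.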
# [24] = tested on: A549; assay: Antitumour activity in ip dosed Balb/c mouse xenografted with human A549 cells assessed as increase in mouse survival at 2 to 4 mg/kg, ip administered once every two days for 32 days; assay type: functional, organism-based
# [25] = tested on: A549; assay: Cell cycle arrest in human A549 cells assessed as accumulation at G2/M phase at 8 uM after 36 hrs by RNAse A/ PI staining based flow cytometric analysis (reference value: 12.65%); assay type: functional; in short: as §3
smiles,measurement,setting,value
CC(C)=CC[C@@H](OC(=O)/C=C\C(=O)c1ccc(F)cc1)C1=CC(=O)c2c(O)ccc(O)c2C1=O,CC50 at 24 h,[1],89.2 µM
same,IC50,[2],9.43 µM
same,Activity,[3],10.6%
same,Activity,[4],0.175%
same,viability at 8 µM,[5],30.6%
same,Activity,[6],35.6%
same,Activity,[7],30.5%
same,Activity,[8],3.29%
same,Activity,[9],38.1%
same,viability at 8 µM,[10],79%
same,Activity,[11],8.92%
same,Activity,[12],27.5%
same,Activity,[13],41%
same,Activity,[14],Active
same,Activity,[15],58.7%
same,Activity,[16],61.67%
same,Activity,[17],22.93%
same,Activity,[18],15.4%
same,Activity,[19],59.17%
same,Activity,[20],19.66%
same,Activity,[21],42.59%
same,Activity,[22],23.66%
same,fold change (FC),[23],6
same,Activity,[24],Active
same,Activity,[25],46.55%
